Screening data as filed in PubChem.
Compounds with a hit are over-represented: about 4.6% of the library has one in this group of screens.
TAAR1 antag: human TAAR1 antagonists, primary screen, Fluo-8 calcium fluorescence, CHO RD-HGA16 cells | Trace amine-associated receptor 1 (Homo sapiens), Q96RJ0 | antagonist | inhibition, % at 3 µM | 360,000 compounds, 1.5% hits;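 active means inhibition above a per-plate cutoff, the mean inhibition of test compounds on that plate plus 3 SD, cut at about 49% in these data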
Target sequence (Q96RJ0 whole entry, looked up): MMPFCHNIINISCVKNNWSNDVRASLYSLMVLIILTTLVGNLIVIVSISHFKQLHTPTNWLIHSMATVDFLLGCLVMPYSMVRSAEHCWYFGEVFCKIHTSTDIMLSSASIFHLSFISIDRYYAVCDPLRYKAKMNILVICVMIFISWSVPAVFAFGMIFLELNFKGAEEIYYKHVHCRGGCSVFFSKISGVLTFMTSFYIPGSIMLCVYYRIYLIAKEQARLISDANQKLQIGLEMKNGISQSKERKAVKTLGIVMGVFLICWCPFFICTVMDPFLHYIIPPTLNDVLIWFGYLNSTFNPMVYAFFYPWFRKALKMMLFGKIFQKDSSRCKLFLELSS
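Material: CHO RD-HGA16 cells bearing hTAAR1; compound dosing: one-point dosing, 3 µM nominal final; schedule: dye loading 75 min at 37 °C, then 30 min room temperature; measured by: calcium fluorescence with Fluo-8; control set: vehicle and agonist controls; replication: n of 1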
GPR7 antagonist: GPR7 receptor antagonists, primary screen, cell-based, fluorescence, single concentration; 290,000 compounds, 1.1% hits; AID 1861, 2009; GPR7-expressing cells, fluorescence antagonist assay; inhibition, % at 4.4 µM; in the data active means inhibition above about 16%, passing the limit was not always enough;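 further: cells stimulated with the agonist NPW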
CHO parental Ca: ATP-evoked calcium signal inhibitors, parental CHO, primary screen, counter-screen for OX1R antagonist project, cell-based, fluorescence, Fluo-8 calcium dye; 330,000 compounds, 0.63% hits; inhibition, % at 5.6 µM; parental CHO-K1, ATP-induced calcium, Fluo-8 fluorescence;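 active means inhibition above that plate's mean sample inhibition plus 3 SD, cut at about 26% in these data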
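Assay system: untransfected parental CHO cell line. Also added: ATP agonist challenge. Dosing: one dose, 5.6 µM nominal. Measured by: Fluo-8 fluorescence. Read-out: % inhibition. Benchmarks: ATP wells versus no-ATP DMSO wells. Repeats: no replicates.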
OX1R antag-1: antagonists of human orexin 1 receptor (OX1R) | OX1R-expressing cells, FRET antagonist read-out | inhibition, % at 6.6 µM | 330,000 compounds, 1.8% hits; in the data active means inhibition mostly above about 38%, no sharp cut-off; inactive means mostly below about 40%
Target sequence (O43613 whole entry, looked up): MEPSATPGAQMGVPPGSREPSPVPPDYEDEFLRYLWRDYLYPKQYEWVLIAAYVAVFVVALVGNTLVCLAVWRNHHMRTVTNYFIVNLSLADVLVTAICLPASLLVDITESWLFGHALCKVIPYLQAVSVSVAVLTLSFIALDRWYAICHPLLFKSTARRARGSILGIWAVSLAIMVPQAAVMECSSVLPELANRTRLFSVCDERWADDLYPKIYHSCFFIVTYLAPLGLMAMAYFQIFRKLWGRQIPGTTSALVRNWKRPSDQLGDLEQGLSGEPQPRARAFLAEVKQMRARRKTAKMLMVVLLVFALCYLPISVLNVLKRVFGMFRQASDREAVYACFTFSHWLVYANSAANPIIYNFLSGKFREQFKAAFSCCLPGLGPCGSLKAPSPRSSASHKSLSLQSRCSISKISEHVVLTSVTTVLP
TAAR1 ag: human TAAR1 agonists, primary screen, Fluo-8 calcium fluorescence, CHO RD-HGA16 cells; Trace amine-associated receptor 1 (Homo sapiens), Q96RJ0; vehicle wells 0%, saturating PEA agonist 100%; activation, % at 3 µM; 360,000 compounds, 0.99% hits; AID 624467, 2012;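 active means activation above the mean activation of all test compounds in the run plus 3 SD, cut at about 38% in these data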
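Assay system: CHO-derived RD-HGA16 cells with stable Gα16 and human TAAR1; timing: 17-24 h seeding, 75 min 37 °C dye, 30 min RT; read-out: % activation from peak over basal fluorescence ratio, DMSO-to-PEA scaled; measured by: kinetic Fluo-8 calcium fluorescence; benchmarks: low control DMSO, high control PEA (EC100); doses: 3 µM single concentration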
OX1R antag-2: OX1R (HCRTR1) antagonists, primary screen, fluorescence, CHO/OX1R cells, Fluo-8 calcium, orexin A. Orexin/Hypocretin receptor type 1 (Homo sapiens), O43613. Fluo-8 calcium fluorescence. inhibition, % at 5 µM. 330,000 compounds, 0.43% hits. AID 434989, 2010;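 active means inhibition above its plate's threshold, mean inhibition of all tested compounds on the plate plus 3 SD, cut at about 37% in these data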
TAAR1 nonsel count: nonselective antagonists in TAAR1 counter-screen cells, counter-screen for hTAAR1 antagonist project, cell-based, fluorescence, calcium; counterscreen cell line, antagonist mode; AID 651780, 2012; shares compounds with TAAR1 antag; inhibition, % at 3 µM; 2,400 compounds, 77% hits; in the data active means inhibition above about 22%;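 further: CHO-Ga16 host cells stimulated with ATP at an EC80 level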
TAAR1 ant conf: human TAAR1 antagonists, retest of hits, confirmation, cell-based, fluorescence; shares compounds with TAAR1 antag; TAAR1-expressing cells, fluorescence antagonist read-out; inhibition, % at 3 µM; 2,400 compounds, 40% hits; in the data active means inhibition above about 49%;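 further: CHO-Ga16 host cells challenged with agonist PEA near its EC80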
Ga16 ag counter: calcium activation in Ga16-expressing cells, counter-screen for TAAR1 antagonist project, cell-based, fluorescence. shares compounds with TAAR1 antag. agonist counterscreen. activation, % at 3 µM. 2,400 compounds, 18% hits. AID 651953, 2012; in the data active means activation above about 12%
TAAR1 ag count: TAAR1 activation by candidate antagonists – cell-based, fluorescence, counter-screen for TAAR1 antagonist project | hTAAR1 cell line, agonist mode | AID 651955, 2012 | activation, % at 3 µM | 2,400 compounds, 2% hits | shares compounds with TAAR1 antag; in the data active means activation above about 37%;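 further: CHO cells stably expressing TAAR1 with calcium dye readout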
Hits are given with their value.

Results for COc1cc(OC)c(N(C)S(=O)(=O)c2cccc(C(=O)Nc3nccs3)c2)cc1Cl ?
TAAR1 antag: 63; CHO parental Ca: inactive; OX1R antag-1: inactive; TAAR1 ag: inactive; OX1R antag-2: inactive; TAAR1 nonsel count: 28; TAAR1 ant conf: inactive; Ga16 ag counter: inactive; TAAR1 ag count: inactive

How did CCOc1ccc(N2C(=O)C(Cl)=C(Nc3ccccc3O)C2=O)cc1 do in these assays?
TAAR1 antag: 57; GPR7 antagonist: inactive; CHO parental Ca: inactive; OX1R antag-1: inactive; TAAR1 ag: inactive; OX1R antag-2: inactive; TAAR1 nonsel count: 28; TAAR1 ant conf: inactive; Ga16 ag counter: 12; TAAR1 ag count: inactive

Results for CCC(=O)Nc1c(-c2ccccc2)c(=O)c2ccccc2n1C ?
TAAR1 antag: inactive; GPR7 antagonist: inactive; CHO parental Ca: inactive; OX1R antag-1: inactive; TAAR1 ag: inactive; OX1R antag-2: inactive

What do the screens show for `CCOc1ccc(CN(C)C(=O)[C@H](Cc2ccccc2)NC(=O)OCc2ccccc2)cc1OC`?
TAAR1 antag: 62; GPR7 antagonist: inactive; CHO parental Ca: inactive; OX1R antag-1: inactive; TAAR1 ag: inactive; OX1R antag-2: inactive; TAAR1 nonsel count: 30; TAAR1 ant conf: 55; Ga16 ag counter: inactive; TAAR1 ag count: inactive

Results for CCC(=O)NC(=S)Nc1ccc(NC(=O)c2ccc(OC)cc2)cc1 ?
TAAR1 antag: inactive; GPR7 antagonist: inactive; CHO parental Ca: inactive; OX1R antag-1: inactive; TAAR1 ag: inactive; OX1R antag-2: inactive

How did Cc1ccc(C(c2nnnn2C2CCCC2)N2c3ccccc3CC2C)cc1 (stereo not given) do in these assays?
TAAR1 antag: inactive; GPR7 antagonist: inactive; CHO parental Ca: inactive; OX1R antag-1: inactive; TAAR1 ag: inactive; OX1R antag-2: inactive

Results for COc1ccc2c(c1OC)C(=O)N1c3ccccc3C(=O)N(c3ccccc3)C21 (stereo not given) ?
TAAR1 antag: 63; GPR7 antagonist: inactive; CHO parental Ca: inactive; OX1R antag-1: inactive; TAAR1 ag: inactive; OX1R antag-2: inactive; TAAR1 nonsel count: 32; TAAR1 ant conf: 51; Ga16 ag counter: 12; TAAR1 ag count: inactive

What do the screens show for `COC(=O)c1oc2c(c1C)C1(CCC2)SCCS1`?
TAAR1 antag: 95; GPR7 antagonist: inactive; CHO parental Ca: inactive; OX1R antag-1: inactive; TAAR1 ag: inactive; OX1R antag-2: inactive; TAAR1 nonsel count: inactive; TAAR1 ant conf: 83; Ga16 ag counter: inactive; TAAR1 ag count: inactive

Results for CCCCNC(=O)c1cc2nc3c(c(C(F)(F)F)n2n1)CCc1ccccc1-3 ?
TAAR1 antag: inactive; GPR7 antagonist: inactive; CHO parental Ca: inactive; OX1R antag-1: inactive; TAAR1 ag: inactive; OX1R antag-2: inactive

What do the screens show for `Cc1c(/C=N/NC(=O)c2ccccc2O)c2ccccn2c1C(=O)c1ccc(F)cc1`?
TAAR1 antag: 93; GPR7 antagonist: inactive; CHO parental Ca: inactive; OX1R antag-1: inactive; TAAR1 ag: inactive; OX1R antag-2: inactive; TAAR1 nonsel count: 48; TAAR1 ant conf: 94; Ga16 ag counter: 12; TAAR1 ag count: inactive

Results for CCOc1c(Br)cc(Br)cc1/C=C1\SC(N)=NC1=O ?
TAAR1 antag: inactive; GPR7 antagonist: inactive; TAAR1 ag: inactive

What do the screens show for `O=C(NCCc1ccccc1)c1ccc2c(c1)S(=O)(=O)c1ccccc1C2=O`?
TAAR1 antag: 52; CHO parental Ca: inactive; OX1R antag-1: inactive; TAAR1 ag: inactive; OX1R antag-2: inactive; TAAR1 nonsel count: inactive; TAAR1 ant conf: inactive; Ga16 ag counter: inactive; TAAR1 ag count: inactive

How did CCOc1cc(NC(=S)NC)c(OCC)cc1NC(=O)c1cccs1 do in these assays?
TAAR1 antag: 54; GPR7 antagonist: inactive; CHO parental Ca: inactive; OX1R antag-1: inactive; TAAR1 ag: inactive; OX1R antag-2: inactive; TAAR1 nonsel count: inactive; TAAR1 ant conf: inactive; Ga16 ag counter: inactive; TAAR1 ag count: inactive

Results for COc1ccc(N2CC(C(=O)OCC(=O)Nc3cccc(C)c3)CC2=O)cc1 (stereo not given) ?
TAAR1 antag: inactive; GPR7 antagonist: inactive; CHO parental Ca: inactive; OX1R antag-1: inactive; TAAR1 ag: inactive; OX1R antag-2: inactive

What do the screens show for `C=CCC[C@@H](Cc1ccc(F)cc1)C(=O)OC[C@@H]1CCCN1C(=O)[C@@H](CC=C)CC(=O)N[C@@H](CO)Cc1ccccc1`?
TAAR1 antag: inactive; CHO parental Ca: inactive; OX1R antag-1: inactive; TAAR1 ag: inactive; OX1R antag-2: inactive

Results for COc1ccccc1NC(=O)c1ccc(NC(=O)COC(=O)C2(C)CC2(Cl)Cl)cc1 (stereo not given) ?
TAAR1 antag: 63.0; GPR7 antagonist: inactive; CHO parental Ca: inactive; OX1R antag-1: inactive; TAAR1 ag: inactive; OX1R antag-2: inactive; TAAR1 nonsel count: 28.9; TAAR1 ant conf: 61.0; Ga16 ag counter: inactive; TAAR1 ag count: inactive

What do the screens show for `CCOc1ccc(-c2nnc(-c3snc(-c4ccc(F)cc4)c3N=CN(C)C)o2)cc1`?
TAAR1 antag: inactive; GPR7 antagonist: inactive; CHO parental Ca: inactive; OX1R antag-1: inactive; TAAR1 ag: inactive; OX1R antag-2: inactive

How did O=C1CC(N(O)C2CC(=O)N(Cc3ccccc3)C2=O)C(=O)N1Cc1ccccc1 (stereo not given) do in these assays?
TAAR1 antag: 68; GPR7 antagonist: inactive; CHO parental Ca: inactive; OX1R antag-1: inactive; TAAR1 ag: inactive; OX1R antag-2: inactive; TAAR1 nonsel count: 33; TAAR1 ant conf: 54; Ga16 ag counter: inactive; TAAR1 ag count: inactive

How did COC(=O)c1nc(N)sc1-c1ccc(Cl)c(Cl)c1 do in these assays?
TAAR1 antag: inactive; GPR7 antagonist: inactive; CHO parental Ca: inactive; OX1R antag-1: inactive; TAAR1 ag: inactive; OX1R antag-2: inactive

Results for COc1cc(CC(=O)Nc2cccc(S(=O)(=O)N(C)c3ccccc3)c2)cc(OC)c1OC ?
TAAR1 antag: inactive; CHO parental Ca: inactive; OX1R antag-1: inactive; TAAR1 ag: inactive; OX1R antag-2: inactive
